Reference: publication PMC5224916 (Journal of controlled release : official journal of the …, 2016)

Key:
[1] = test system: Caco2, MCF7, and MDA-MB-231 cells; experiment: In vitro cellular uptake assays; type: cell-based, human; conditions: 2 h incubation
How it was run: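 Caco2, MCF7 and MDA-MB-231 cells were incubated 2 h with free DiD or DiD-loaded plain or Fc-targeted nanoparticles, then fixed in 4% formalin in PBS. Membranes were labelled with a lipophilic dye and nuclei counterstained with DAPI; cells were examined by fluorescence microscopy. For competition, cells were pretreated 30 min with IgG Fc fragments.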

[2] = test system: intestinal epithelium (duodenum villi); experiment: In vivo intestinal uptake of nanoparticles; design: species or system CD-1 mice and nude mice; conditions: 0.5 mg/kg oral gavage, 2 h, CD-1 and nude mice
[3] = Plasma pharmacokinetics after oral administration; type: in vivo; conditions: 160 mg/kg oral, female CD-1 mice
How it was run: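 Female CD-1 mice were randomised into three groups and given a single oral dose of 160 mg/kg: free compound in PEG400:ethanol:saline (57.1:14.3:28.6), plain nanoparticles or Fc-targeted nanoparticles.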

MDA-MB-231 cells = experiment: Cell cycle distribution assay; type: cell-based, human; conditions: MDA-MB-231, 24 h, tested 0, 20, 50, 100 ng/mL
MDM2 = MDM2 (Homo sapiens, UniProt Q00987); experiment: Western blotting of MDM2, p53 and p21 in breast cancer cells; type: cell-based; conditions: 20 ng/mL, 24 h, MCF7 and MDA-MB-231 cells
MDM2, sequence (Q00987 whole entry): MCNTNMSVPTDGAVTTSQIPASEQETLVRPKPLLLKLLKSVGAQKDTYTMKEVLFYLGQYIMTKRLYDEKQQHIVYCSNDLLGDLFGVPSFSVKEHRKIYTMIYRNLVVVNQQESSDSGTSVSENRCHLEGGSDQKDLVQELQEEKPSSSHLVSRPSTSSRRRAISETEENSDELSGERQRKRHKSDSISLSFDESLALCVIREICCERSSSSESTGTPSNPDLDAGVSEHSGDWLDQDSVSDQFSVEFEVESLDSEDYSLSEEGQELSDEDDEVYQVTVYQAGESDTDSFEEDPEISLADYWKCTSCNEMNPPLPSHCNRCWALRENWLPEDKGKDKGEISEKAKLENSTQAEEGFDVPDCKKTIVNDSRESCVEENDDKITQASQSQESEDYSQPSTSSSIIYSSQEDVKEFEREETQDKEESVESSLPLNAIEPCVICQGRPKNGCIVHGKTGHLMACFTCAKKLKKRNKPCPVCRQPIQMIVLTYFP

MCF7 cells = experiment: Cell cycle distribution assay; type: cell-based, human; conditions: MCF7, 24 h, tested 0, 20, 50, 100 ng/mL
Caco2 cell monolayers = experiment: Caco2 cell monolayer permeability assay; type: in vitro ADME, human; conditions: apical to basolateral, 5 µg/mL, 120 min, 37°C, HPLC
How it was run: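 Caco2 cells grown on polycarbonate Transwell inserts, with monolayer integrity followed by TEER. Free or nanoparticle-formulated test compound (5 µg/mL) added apically; apical-to-basolateral transport tracked over 120 min by HPLC. Papp = (∂Q/∂t)/(A×C₀). For competition, cells were pretreated 30 min with IgG Fc fragments; transported Fc was quantified by human IgG Fc ELISA. Means ± SEM, at least three independent experiments.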

[4] = test system: MDA-MB-231 orthotopic tumors; experiment: MDA-MB-231 orthotopic tumor model, in vivo efficacy; design: species or system nude mice; conditions: 160 mg/kg/day oral
How it was run: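 Female athymic nu/nu mice, 4–6 weeks, received 1×10⁶ MDA-MB-231 cells in the second thoracic mammary fat pad under anaesthesia. After 2 weeks, mice were split into groups of 10. Dosing was by oral gavage, 5 days/week for 24 days: free compound in PEG400:ethanol:saline (57.1:14.3:28.6) or nanoparticles at 160 mg/kg/day, Fc-targeted form at 80 or 160 mg/kg/day; controls got vehicle. Mice with lung metastasis were counted at the end.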

Row | Structure (SMILES) | Cellular uptake of DiD (fluorescence microscopy) [1] | DiD fluorescence in the villi of the duodenum [2] | Cmax (peak plasma concentration of SP141) [3] | Concentration at which G2/M phase cell cycle arrest starts to be induced (MDA-MB-231 cells) | Effect on MDM2, p53 and p21 expression (MDM2) | Concentration at which G2/M phase cell cycle arrest starts to be induced (MCF7 cells) | Apparent permeability coefficient (Papp) (Caco2 cell monolayers) | Inhibition of MDA-MB-231 tumor growth ([4]; 5 days/week, Day 24) | Incidence of lung metastasis (mice with metastatic lesions in the lungs) ([4]; 24 days, 10 mice/group)
1 | CCCCCCCCCCCCCCCCCCN1C(=CC=CC=CC2=[N+](CCCCCCCCCCCCCCCCCC)c3ccccc3C2(C)C)C(C)(C)c2ccccc21.[O-][Cl+3]([O-])([O-])[O-] [DiD, 1,1'-dioctadecyl-3,3,3',3'-tetramethylindodicarbocyanine perchlorate] | unable to diffuse into the cells | not observed | – | – | – | – | – | – | –
2 | COc1ccc2[nH]c3c(-c4cccc5ccccc45)nccc3c2c1 [SP141] | – | – | 4300 ng/mL | 100 ng/mL | did not show significant effects | 100 ng/mL | 70 ×10⁻⁶ cm/s | 51% | 4/10
